pEC50, pIC50, pKi: −log10 of the molar value.
Key:
[1] = Inhibition of LPA-induced calcium transients in PC-3 cells; assay type: functional, cell-based, Homo sapiens; conditions: Homo sapiens, PC-3; read-out: IC50
Summary of the method: (§1)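 PC-3 human prostate cancer cells, which express LPA1-3 endogenously, 50000 cells/well. Serum-starved 12 h in modified Krebs, loaded with Fura-2 AM, read in a FlexStation. Ca2+ transient = 340/380 ratio peak minus baseline. Agonism (Emax as % of maximal LPA 18:1 response) and inhibition of LPA-induced transients were measured.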

[2] = molecular target: T1, Lysophosphatidic acid receptor 1 (Homo sapiens, UniProt Q92633); experiment: (§2) Inhibition of LPA-induced calcium transients in RH7777 rat hepatoma cells expressing LPA1 receptor; assay type: functional, cell-based
T1 sequence (Q92633 whole entry): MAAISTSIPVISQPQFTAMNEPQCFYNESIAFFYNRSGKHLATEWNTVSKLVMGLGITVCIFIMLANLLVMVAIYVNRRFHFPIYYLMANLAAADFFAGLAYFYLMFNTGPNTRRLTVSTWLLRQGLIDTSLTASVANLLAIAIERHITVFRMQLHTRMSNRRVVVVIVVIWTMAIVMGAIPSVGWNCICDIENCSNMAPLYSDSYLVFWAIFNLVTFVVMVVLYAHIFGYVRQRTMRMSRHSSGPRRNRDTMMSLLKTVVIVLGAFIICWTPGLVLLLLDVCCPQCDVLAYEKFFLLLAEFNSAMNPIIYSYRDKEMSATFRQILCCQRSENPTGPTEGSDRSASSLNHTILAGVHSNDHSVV
Summary of the method: (§3)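 Fura-2 Ca2+ assay. RH7777 cells stably expressing LPA1, LPA2 or LPA3, or PC-3 cells (endogenous LPA1-3), seeded at 50000 cells/well on poly-D-lysine and grown overnight. Serum-starved in modified Krebs, pH 7.4, for 6-8 h (PC-3: 12 h), then Fura-2 AM loaded for 35 min. Compound added at 15 s; wells read 80-120 s. Transient taken as peak minus baseline 340/380 ratio. Antagonism: LPA 18:1 coapplied; highest concentration 30 μM.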

[3] = Binding affinity for Lysophosphatidic acid receptor in PC-3 cells; assay type: cell-based, Homo sapiens; summary of the method: as §3
[4] = molecular target: T1, Lysophosphatidic acid receptor 1; experiment: (§4) Inhibition of LPA-induced calcium transients in RH7777 rat hepatoma cells expressing LPA1 receptor; No effect; assay type: functional, cell-based; summary of the method: as §3
[5] = molecular target: T2, Lysophosphatidic acid receptor 2 (Homo sapiens, UniProt Q9HBW0); experiment: Inhibition of LPA-induced calcium transients in RH7777 rat hepatoma cells expressing LPA2 receptor; No effect; assay type: functional, cell-based; summary of the method: as §3
T2 sequence (Q9HBW0 whole entry): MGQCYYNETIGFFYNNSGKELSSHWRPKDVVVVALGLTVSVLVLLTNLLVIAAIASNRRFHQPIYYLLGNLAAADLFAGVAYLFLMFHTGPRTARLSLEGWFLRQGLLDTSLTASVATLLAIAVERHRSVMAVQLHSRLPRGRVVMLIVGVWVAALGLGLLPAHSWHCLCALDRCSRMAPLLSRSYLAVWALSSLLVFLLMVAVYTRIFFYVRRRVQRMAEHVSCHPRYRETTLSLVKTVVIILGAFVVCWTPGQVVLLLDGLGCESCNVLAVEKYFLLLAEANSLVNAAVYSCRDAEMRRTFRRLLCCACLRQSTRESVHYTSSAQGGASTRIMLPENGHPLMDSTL

[6] = molecular target: T3, Lysophosphatidic acid receptor 3 (Homo sapiens, UniProt Q9UBY5); experiment: Inhibition of LPA-induced calcium transients in RH7777 rat hepatoma cells expressing LPA3 receptor; No effect; assay type: functional, cell-based; summary of the method: as §3
T3 sequence (Q9UBY5 whole entry): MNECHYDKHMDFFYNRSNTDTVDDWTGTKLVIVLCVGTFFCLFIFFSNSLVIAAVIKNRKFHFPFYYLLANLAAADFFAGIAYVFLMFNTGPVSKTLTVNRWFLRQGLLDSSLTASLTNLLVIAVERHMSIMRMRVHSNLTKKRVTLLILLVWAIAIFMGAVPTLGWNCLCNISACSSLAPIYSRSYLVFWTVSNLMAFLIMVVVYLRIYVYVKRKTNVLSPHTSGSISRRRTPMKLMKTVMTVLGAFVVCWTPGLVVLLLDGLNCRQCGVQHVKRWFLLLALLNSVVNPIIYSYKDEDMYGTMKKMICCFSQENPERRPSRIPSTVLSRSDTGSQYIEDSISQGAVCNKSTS

[7] = molecular target: T3, Lysophosphatidic acid receptor 3; experiment: (§5) Inhibition of LPA-induced calcium transients in RH7777 rat hepatoma cells expressing LPA3 receptor; assay type: functional, cell-based; summary of the method: as §3
[8] = molecular target: T2, Lysophosphatidic acid receptor 2; experiment: (§6) Inhibition of LPA-induced calcium transients in RH7777 rat hepatoma cells expressing LPA2 receptor; assay type: functional, cell-based; summary of the method: as §3
[9] = molecular target: T3, Lysophosphatidic acid receptor 3; experiment: Binding affinity for Lysophosphatidic acid receptor 3 expressed in RH7777 rat hepatoma cells; assay type: cell-based; summary of the method: as §3
Homo sapiens [10] = species on record: Homo sapiens; experiment: Inhibitory concentration of compound (after 5 min of incubation) against LPA human platelets
Homo sapiens [11] = species on record: Homo sapiens; experiment: Maximal shape change of human platelets induced by the compound; assay type: functional
Summary of the method: (§7)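 Washed human platelets, aspirin-treated and isolated with apyrase, at 4 × 10^5/μL in HEPES buffer pH 7.4, stirred at 37 °C. Lipids given as BSA complexes (4:1). Shape change read as the fall in light transmission in an aggregometer. […] Mean ± SD across different donors.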

[12] = molecular target: T2, Lysophosphatidic acid receptor 2; experiment: Binding affinity for Lysophosphatidic acid receptor 2 expressed in RH7777 rat hepatoma cells; assay type: cell-based; conditions: read-out: Ki
Homo sapiens [13] = species on record: Homo sapiens; experiment: (§8) Concentration of compound (after 5 min of addition) that induce LPA expressed in human platelets; assay type: functional; summary of the method: as §7
[14] = molecular target: T1, Lysophosphatidic acid receptor 1; experiment: as §4; assay type: functional, cell-based; remark: listed apart in the source
[15] = molecular target: T2, Lysophosphatidic acid receptor 2; experiment: as §6; assay type: functional, cell-based; remark: listed apart in the source
[16] = Percent maximal efficacy in PC-3 cells; assay type: functional, Homo sapiens; summary of the method: as §1
[17] = Inhibition of LPA-induced calcium transients in PC-3 cells; No effect; assay type: functional, cell-based, Homo sapiens; summary of the method: as §3
[18] = Inhibition of LPA expressed in PC-3 cells; No effect; assay type: functional, cell-based, Homo sapiens; summary of the method: as §3
Homo sapiens [19] = species on record: Homo sapiens; experiment: as §8; assay type: functional; remark: listed apart in the source
[20] = molecular target: T2, Lysophosphatidic acid receptor 2; experiment: Inhibition of LPA-induced calcium transients in RH7777 rat hepatoma cells expressing LPA2 receptor;No effect; assay type: functional, cell-based; summary of the method: as §3
[21] = molecular target: T1, Lysophosphatidic acid receptor 1; experiment: Binding affinity for Lysophosphatidic acid receptor 1 expressed in RH7777 rat hepatoma cells; assay type: cell-based; summary of the method: as §3
[22] = molecular target: T3, Lysophosphatidic acid receptor 3; experiment: as §5; assay type: functional, cell-based; remark: listed apart in the source
[23] = molecular target: T1, Lysophosphatidic acid receptor 1; experiment: Maximal efficacy in induction of [Ca2+] transients in RH7777 rat hepatoma cells expressing LPA1 receptor; assay type: functional, cell-based
Summary of the method: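 Agonist mode in RH7777 cells stably expressing the named LPA receptor, serum-starved 6-8 h, Fura-2 AM loaded. Increasing compound concentrations were added alone and the Ca2+ transient was read as the 340/380 ratio peak minus baseline. Emax = compound maximal response as a percentage of the LPA 18:1 maximal response.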

[24] = molecular target: T1, Lysophosphatidic acid receptor 1; experiment: as §2; assay type: functional, cell-based; remark: listed apart in the source

| SMILES | pIC50 [2] | pIC50 (Homo sapiens [10]) | EC50 [5] | pIC50 [1] | pKi [3] | EC50 [4] | IC50 [5] | EC50 [6] | pIC50 [7] | pKi [9] | Emax (Homo sapiens [11]) [%] | IC50 [14] | further results |
| --- | --- | --- | --- | --- | --- | --- | --- | --- | --- | --- | --- | --- | --- |
| C=CCCCCCCCCOP(=O)(O)O | < 5.00 |  |  | 5.82 | 6.24 | Not Active | Not Active | Not Active |  |  |  |  |  |
| CCCCCCCCCCOP(=O)(O)O [PHOSPHORIC ACID MONODECYL ESTER] |  |  |  |  |  | Not Active | Not Active | Not Active | 6.42 | 6.92 |  | Not Active |  |
| CCCCCCCCCCOP(O)(O)=S [THIOPHOSPHORIC ACID DECYL ESTER] |  |  |  | 5.91 | 6.28 | Not Active | Not Active | Not Active |  |  |  | Not Active |  |
| CCCCC/C=C/CCCOP(=O)(O)O | < 5.00 |  |  | 5.89 | 6.13 | Not Active | Not Active | Not Active | 6.08 | 6.43 |  |  | pEC50 [8]: < 5.00 |
| C=CCCCCCCCCOP(O)(O)=S |  |  |  | 6.00 | 6.27 | Not Active | Not Active | Not Active |  |  |  | Not Active | pEC50 [15]: < 5.00 |
| CCCC/C=C/CCCCCCCCOP(O)(O)=S |  |  |  | 6.03 | 6.40 | Not Active | Not Active | Not Active | 7.55 | 7.85 |  | Not Active | Emax [16]: 40%; pEC50 [15]: 6.32 |
| CCCCCCCCCCP(=O)(O)O |  |  | Not Active | 5.51 | 5.82 | Not Active | Not Active | Not Active | 5.92 | 6.17 |  | Not Active |  |
| CC/C=C/CCCCCCCCOP(O)(O)=S |  | 6.15 |  | 5.53 | 5.84 | Not Active | Not Active | Not Active | 7.57 | 7.85 | 73 | Not Active | Emax [16]: 27%; pEC50 (Homo sapiens [19]): 6.00; pEC50 [15]: 6.17 |
| CCCCCCCCCCCCCCOP(=O)(O)O [PHOSPHORIC ACID MONOTETRADECYL ESTER] | 5.64 | 6.38 | Not Active |  |  | Not Active |  | Not Active | 6.37 | 6.68 | 87 |  | pEC50 (Homo sapiens [13]): 6.37; IC50 [20]: Not Active; pKi [21]: 5.97 |

The next lines start with results.

| pIC50 [2] | pIC50 (Homo sapiens [10]) | EC50 [5] | SMILES | pIC50 [1] | pKi [3] | EC50 [4] | IC50 [5] | EC50 [6] | pIC50 [7] | pKi [9] | Emax (Homo sapiens [11]) [%] | IC50 [14] | further results |
| --- | --- | --- | --- | --- | --- | --- | --- | --- | --- | --- | --- | --- | --- |
| ~5.00 | 4.48 | Not Active | CCCCCCCCCCCCCCP(=O)(O)O | 5.01 | 5.34 | Not Active |  | Not Active | 5.51 | 5.95 | 0 |  | pIC50 [8]: 5.26; pKi [12]: 5.45 |
|  | 7.77 |  | CCCCCCCCCCCCCCCC(=O)OC[C@@H](O)COP(=O)(O)O |  |  |  |  |  |  |  | 120 |  | pEC50 (Homo sapiens [13]): 8.00 |
|  |  | Not Active | CCCCCCCCCCCCCCCCCCP(=O)(O)O |  |  | Not Active | Not Active | Not Active |  |  |  | Not Active | EC50 [17]: Not Active; IC50 [6]: Not Active; IC50 [18]: Not Active |
|  |  | Not Active | CCCCCCCCCCCCCCCC(=O)N[C@@H](COP(=O)(O)O)C(=O)O |  |  |  | Not Active |  |  |  |  |  | Emax [16]: 42%; pEC50 [22]: 5.80; Emax [23]: 100%; IC50 [6]: Not Active; pEC50 [24]: 5.73 |

Reference: ChEMBL document CHEMBL1140336, “Synthesis, structure-activity relationships, and biological evaluation of fatty alcohol phosphates as lysophosphatidic acid receptor ligands, activators of PPARgamma, and inhibitors of autotaxin” (J Med Chem, 2005)
